pIC50, pKi: −log10 of the molar value. Entries after “also recorded” stand apart in the source; their conditions may differ. Blank lines part the entries; values can stand above or below the compound they belong to.
Experiments:
[1] = biological target: T1, AbDapE (Acinetobacter baumannii, UniProt A3M8H2); experiment: DapE ninhydrin enzyme inhibition assay, AbDapE; format: biochemical; conditions: for Inhibition of AbDapE (in words): tested at 100 μM; for Mode of inhibition of AbDapE: kinetic assays, modified ninhydrin assay
Outline: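 Purified His-tag-cleaved AbDapE at 8 nM final in 50 mM HEPES pH 7.5, 30 °C. Test compound (DMSO, 5% final) is preincubated with enzyme for 10 min before 2 mM N6-methyl-L,L-SDAP. After 10 min, heat to 100 °C for 1 min, chill, add 2% ninhydrin, 80 °C for 15 min, then read A570.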

[2] = biological target: T2, HiDapE (Haemophilus influenzae, UniProt P44514); experiment: Thermal shift assay, HiDapE; format: binding; conditions: for Effect on stability (Tm) of HiDapE, in words: thermal shift assays
T2 sequence (P44514 1-377): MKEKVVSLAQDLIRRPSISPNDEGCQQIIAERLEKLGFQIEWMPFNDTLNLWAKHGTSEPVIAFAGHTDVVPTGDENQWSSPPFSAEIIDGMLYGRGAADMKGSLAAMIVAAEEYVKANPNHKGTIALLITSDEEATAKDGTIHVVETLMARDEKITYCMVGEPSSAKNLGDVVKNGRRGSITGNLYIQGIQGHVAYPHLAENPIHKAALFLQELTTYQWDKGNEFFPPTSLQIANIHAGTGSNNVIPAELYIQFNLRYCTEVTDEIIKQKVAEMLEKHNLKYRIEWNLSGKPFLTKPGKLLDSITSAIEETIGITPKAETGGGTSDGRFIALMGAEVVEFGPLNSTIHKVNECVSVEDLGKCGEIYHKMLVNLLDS

[3] = biological target: T1, AbDapE; experiment: Thermal shift assay, AbDapE native; format: binding; conditions: for Tm1 AbDapE / Tm2 AbDapE: 16 μM AbDapE + 10× dye
Outline: (§1)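 SYPRO Orange thermal melt at 10× dye in 50 mM HEPES pH 7.5, 10 µL triplicates. Protein is 16 µM for native AbDapE and 6 µM for SeMet AbDapE, with DMSO kept below 5%. Tm comes from the negative first derivative of the melting curves, further differentiated to the third derivative. Ki is calculated from Tm plotted against log[test compound] using a derived van't Hoff equation.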

[4] = biological target: AbDapE-SeMet (Acinetobacter baumannii, UniProt A3M8H2); experiment: Thermal shift assay, AbDapE-SeMet; format: binding; conditions: 6 μM AbDapE-SeMet + 10× dye
Outline: as §1

[5] = biological target: T2, HiDapE; conditions: read-out: HiDapE IC50 (sulfate); previously published enzyme inhibition; cited from earlier work
[6] = tested on: DapE; conditions: DapE from E. faecium and E. coli studied; cited from earlier work
[7] = 0.005 μM captopril, 200 nM HiDapE + 10× dye
[8] = 0.05 μM captopril, 200 nM HiDapE + 10× dye
[9] = 0.1 μM captopril, 200 nM HiDapE + 10× dye
[10] = 0.5 μM captopril, 200 nM HiDapE + 10× dye
[11] = 0.8 μM captopril, 200 nM HiDapE + 10× dye
[12] = 1 μM captopril, 200 nM HiDapE + 10× dye
[13] = 3 μM captopril, 200 nM HiDapE + 10× dye
[14] = 5 μM captopril, 200 nM HiDapE + 10× dye
[15] = 10 μM captopril, 200 nM HiDapE + 10× dye
[16] = 0.001 mM Li2SO4, 200 nM HiDapE + 10× dye
[17] = 0.005 mM Li2SO4, 200 nM HiDapE + 10× dye
[18] = 0.1 mM Li2SO4, 200 nM HiDapE + 10× dye
[19] = 0.5 mM Li2SO4, 200 nM HiDapE + 10× dye
[20] = 1 mM Li2SO4, 200 nM HiDapE + 10× dye
[21] = 5 mM Li2SO4, 200 nM HiDapE + 10× dye
[22] = 10 mM Li2SO4, 200 nM HiDapE + 10× dye
[23] = 30 mM Li2SO4, 200 nM HiDapE + 10× dye
[24] = 50 mM Li2SO4, 200 nM HiDapE + 10× dye
[25] = 60 mM Li2SO4, 200 nM HiDapE + 10× dye
[26] = 70 mM Li2SO4, 200 nM HiDapE + 10× dye

Chain of AbDapE-SeMet (A3M8H2 whole entry): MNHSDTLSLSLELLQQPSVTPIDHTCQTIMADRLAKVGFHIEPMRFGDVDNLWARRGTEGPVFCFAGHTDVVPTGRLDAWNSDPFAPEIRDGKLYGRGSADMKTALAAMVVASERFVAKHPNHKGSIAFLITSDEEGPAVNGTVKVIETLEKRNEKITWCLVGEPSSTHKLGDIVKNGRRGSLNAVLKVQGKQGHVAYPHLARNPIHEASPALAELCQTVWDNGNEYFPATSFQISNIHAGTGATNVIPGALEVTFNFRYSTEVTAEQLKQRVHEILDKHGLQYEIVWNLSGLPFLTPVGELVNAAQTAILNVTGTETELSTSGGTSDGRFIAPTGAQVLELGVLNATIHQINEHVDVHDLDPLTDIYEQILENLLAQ
T1 sequence (A3M8H2 whole entry): as above

Structure (SMILES): CCN(CC)C(=S)SSC(=S)N(CC)CC [disulfiram]
Effect on Tm values of DapE, in words [6]: lowering of the Tm values

Structure (SMILES): Cc1ccccc1C(OCCN(C)C)c1ccccc1 (stereo not shown) [orphenadrine]
Effect on Tm values of DapE, in words [6]: lowering of the Tm values

Further lines, with some results ahead:

Inhibition of AbDapE (in words) [1]: did not inhibit AbDapE significantly
Structure (SMILES): CC(=O)N1CCc2cc(Cl)c(S(=O)(=O)NCCC(C)C)cc21 [1-acetyl-5-chloro-N-isopentylindoline-6-sulfonamide]
Inhibition of AbDapE (in words) ([1]; listed as indoline sulfonamide): not significantly inhibited; also recorded: did not measurably inhibit

pIC50 ([1]; AbDapE IC50, ninhydrin assay, 8 nM enzyme, 2 mM N^6-methyl-L,L-SDAP): 5.92
Mode of inhibition of AbDapE [1]: competitive inhibitors
Tm1 HiDapE [2, 7]: 51.5 ± 0.1 °C
Tm2 HiDapE [2, 7]: 78.2 ± 0.1 °C
Tm1 HiDapE [2, 8]: 50.2 ± 0.6 °C
Tm2 HiDapE [2, 8]: 78.6 ± 0.1 °C
Tm1 HiDapE [2, 9]: 50.0 ± 0.8 °C
Tm2 HiDapE [2, 9]: 78.1 ± 0.1 °C
Tm1 HiDapE [2, 10]: 50.5 ± 0.1 °C
Tm2 HiDapE [2, 10]: 78.3 ± 0.1 °C
Tm1 HiDapE [2, 11]: 50.3 ± 0.5 °C
Tm2 HiDapE [2, 11]: 77.9 ± 0.1 °C
Tm1 HiDapE [2, 12]: 51.2 ± 0.2 °C
Tm2 HiDapE [2, 12]: 77.8 ± 0.1 °C
Tm1 HiDapE [2, 13]: 52.2 ± 0.1 °C
Tm2 HiDapE [2, 13]: 78.0 ± 0.1 °C
Tm1 HiDapE [2, 14]: 53.2 ± 0.2 °C
Tm2 HiDapE [2, 14]: 77.8 ± 0.1 °C
Tm1 HiDapE [2, 15]: 52.9 ± 0.6 °C
Tm2 HiDapE [2, 15]: 77.9 ± 0.1 °C
Effect on stability (Tm) of HiDapE, in words [2]: stabilize HiDapE
Tm1 AbDapE ([3]; 0.005 μM captopril): 41.9 ± 0.1 °C
Tm2 AbDapE ([3]; 0.005 μM captopril): 62.9 ± 0.1 °C
Tm1 AbDapE ([3]; 0.05 μM captopril): 41.9 ± 0.2 °C
Tm2 AbDapE ([3]; 0.05 μM captopril): 63.3 ± 0.7 °C
Tm1 AbDapE ([3]; 0.1 μM captopril): 41.9 ± 0.1 °C
Tm2 AbDapE ([3]; 0.1 μM captopril): 62.6 ± 0.3 °C
Tm1 AbDapE ([3]; 0.5 μM captopril): 41.9 ± 0.2 °C
Tm2 AbDapE ([3]; 0.5 μM captopril): 63.1 ± 0.4 °C
Tm1 AbDapE ([3]; 0.8 μM captopril): 41.9 ± 0.1 °C
Tm2 AbDapE ([3]; 0.8 μM captopril): 62.3 ± 0.1 °C
Tm1 AbDapE ([3]; 1 μM captopril): 41.7 ± 0.1 °C
Tm2 AbDapE ([3]; 1 μM captopril): 63.4 ± 1.0 °C
Tm1 AbDapE ([3]; 3 μM captopril): 41.7 ± 0.2 °C
Tm2 AbDapE ([3]; 3 μM captopril): 65.1 ± 0.3 °C
Tm1 AbDapE ([3]; 5 μM captopril): 41.4 ± 0.1 °C
Tm2 AbDapE ([3]; 5 μM captopril): 64.1 ± 0.2 °C
Tm1 AbDapE ([3]; 10 μM captopril): 41.1 ± 0.1 °C
Tm2 AbDapE ([3]; 10 μM captopril): 66.6 ± 0.2 °C
Tm1 AbDapE ([3]; 15 μM captopril): 42.0 ± 0.1 °C
Tm2 AbDapE ([3]; 15 μM captopril): 65.5 ± 0.4 °C
Effect on stability of AbDapE, in words ([3]; thermal shift assays): increases the stability
Tm AbDapE-SeMet ([4]; 0.005 μM captopril): 65.3 ± 0.2 °C
Tm AbDapE-SeMet ([4]; 0.05 μM captopril): 65.5 ± 0.1 °C
Tm AbDapE-SeMet ([4]; 0.1 μM captopril): 65.3 ± 0.2 °C
Tm AbDapE-SeMet ([4]; 0.5 μM captopril): 65.1 ± 0.1 °C
Tm AbDapE-SeMet ([4]; 0.8 μM captopril): 66.1 ± 0.1 °C
Tm AbDapE-SeMet ([4]; 1 μM captopril): 65.7 ± 0.1 °C
Tm AbDapE-SeMet ([4]; 3 μM captopril): 66.4 ± 0.3 °C
Tm AbDapE-SeMet ([4]; 5 μM captopril): 67.2 ± 0.2 °C
Tm AbDapE-SeMet ([4]; 10 μM captopril): 68.5 ± 0.1 °C
Structure (SMILES): C[C@H](CS)C(=O)N1CCC[C@H]1C(=O)O [Captopril]

Mode of inhibition of AbDapE [1]: competitive inhibitors
Tm1 HiDapE [2, 16]: 51.7 ± 0.3 °C
Tm2 HiDapE [2, 16]: 75.6 ± 0.3 °C
Tm1 HiDapE [2, 17]: 51.4 ± 0.2 °C
Tm2 HiDapE [2, 17]: 76.2 ± 0.5 °C
Tm1 HiDapE [2, 18]: 52.7 ± 0.4 °C
Tm2 HiDapE [2, 18]: 76.1 ± 0.6 °C
Tm1 HiDapE [2, 19]: 51.2 ± 0.7 °C
Tm2 HiDapE [2, 19]: 78.3 ± 0.1 °C
Tm1 HiDapE [2, 20]: 50.7 ± 0.2 °C
Tm2 HiDapE [2, 20]: 77.8 ± 0.1 °C
Tm1 HiDapE [2, 21]: 51.2 ± 0.6 °C
Tm2 HiDapE [2, 21]: 77.7 ± 0.1 °C
Tm1 HiDapE [2, 22]: 51.2 ± 0.6 °C
Tm2 HiDapE [2, 22]: 77.4 ± 0.1 °C
Tm1 HiDapE [2, 23]: 52.6 ± 0.5 °C
Tm2 HiDapE [2, 23]: 74.6 ± 0.3 °C
Tm1 HiDapE [2, 24]: 53.3 ± 0.5 °C
Tm2 HiDapE [2, 24]: 75.9 ± 0.1 °C
Tm1 HiDapE [2, 25]: 53.3 ± 0.3 °C
Tm2 HiDapE [2, 25]: 73.8 ± 0.1 °C
Tm1 HiDapE [2, 26]: 54.4 ± 0.5 °C
Tm2 HiDapE [2, 26]: 76.6 ± 0.1 °C
pKi ([2]; read-out: Ki (HiDapE, thermal shift), Tm vs log [concentration], derived Van't Hoff equation, 200 nM HiDapE + 10× dye): 1.74
Effect on stability (Tm) of HiDapE, in words [2]: stabilize HiDapE
Tm1 AbDapE ([3]; 0.001 mM Li2SO4): 41.4 ± 0.1 °C
Tm2 AbDapE ([3]; 0.001 mM Li2SO4): 63.1 ± 0.1 °C
Tm1 AbDapE ([3]; 0.005 mM Li2SO4): 41.8 ± 0.2 °C
Tm2 AbDapE ([3]; 0.005 mM Li2SO4): 62.8 ± 0.2 °C
Tm1 AbDapE ([3]; 0.1 mM Li2SO4): 41.6 ± 0.1 °C
Tm2 AbDapE ([3]; 0.1 mM Li2SO4): 62.2 ± 0.1 °C
Tm1 AbDapE ([3]; 0.5 mM Li2SO4): 41.7 ± 0.1 °C
Tm2 AbDapE ([3]; 0.5 mM Li2SO4): 63.1 ± 0.1 °C
Tm1 AbDapE ([3]; 1 mM Li2SO4): 41.3 ± 0.1 °C
Tm2 AbDapE ([3]; 1 mM Li2SO4): 63.0 ± 0.1 °C
Tm1 AbDapE ([3]; 5 mM Li2SO4): 41.6 ± 0.1 °C
Tm2 AbDapE ([3]; 5 mM Li2SO4): 61.5 ± 0.2 °C
Tm1 AbDapE ([3]; 10 mM Li2SO4): 41.5 ± 0.1 °C
Tm2 AbDapE ([3]; 10 mM Li2SO4): 60.4 ± 0.1 °C
Tm1 AbDapE ([3]; 30 mM Li2SO4): 42.2 ± 0.2 °C
Tm2 AbDapE ([3]; 30 mM Li2SO4): 59.1 ± 0.2 °C
Tm1 AbDapE ([3]; 50 mM Li2SO4): 42.1 ± 0.1 °C
Tm2 AbDapE ([3]; 50 mM Li2SO4): 58.3 ± 0.1 °C
Tm1 AbDapE ([3]; 60 mM Li2SO4): 42.4 ± 0.2 °C
Tm2 AbDapE ([3]; 60 mM Li2SO4): 57.5 ± 0.1 °C
Tm1 AbDapE ([3]; 70 mM Li2SO4): 42.4 ± 0.3 °C
Tm2 AbDapE ([3]; 70 mM Li2SO4): 56.7 ± 0.2 °C
Tm AbDapE-SeMet ([4]; 0.001 mM Li2SO4): 64.2 ± 0.7 °C
Tm AbDapE-SeMet ([4]; 0.005 mM Li2SO4): 64.1 ± 0.3 °C
Tm AbDapE-SeMet ([4]; 0.1 mM Li2SO4): 64.0 ± 0.2 °C
Tm AbDapE-SeMet ([4]; 0.5 mM Li2SO4): 64.9 ± 0.1 °C
Tm AbDapE-SeMet ([4]; 1 mM Li2SO4): 64.7 ± 0.5 °C
Tm AbDapE-SeMet ([4]; 5 mM Li2SO4): 65.2 ± 0.1 °C
Tm AbDapE-SeMet ([4]; 10 mM Li2SO4): 65.0 ± 0.3 °C
Tm AbDapE-SeMet ([4]; 50 mM Li2SO4): 63.1 ± 0.1 °C
Tm AbDapE-SeMet ([4]; 70 mM Li2SO4): 61.8 ± 0.1 °C
Structure (SMILES): O=S(=O)([O-])[O-].[Li+].[Li+] [Lithium sulfate]
pIC50 [5]: 1.86
